These results are taken from ChEMBL document CHEMBL4665848, “Constituents of Bupleurum praealtum and Bupleurum veronense with Potential Immunomodulatory Activity” (J Nat Prod, 2020).

Data set [1] is described as follows: Cytotoxicity against Wistar rat splenocytes assessed as reduction in cell viability at 10^-5 to 10^-1 mM after 24 hrs by MTT assay. It is filed as tissue-based. The settings on record: splenocyte, dose 0.00001-0.1 mM. The gist of the method:
(§1)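 Freshly isolated primary rat spleen lymphocytes and peritoneal macrophages, cultured separately. Read-out is MTT metabolism, taken as mitochondrial reductase activity. Values are mean percentages with SD, relative to RPMI-treated control cells.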
Background: Formazan colour is commonly taken as a measure of viable cells.

The test system of data set [2] is Peritoneal macrophage. Nature of the data set: Cytotoxicity against Wistar rat peritoneal macrophages assessed as assessed as lysosomal activity at 10^-5 to 10^-1 mM after 24 hrs by neutral red dye-based assay. It is filed as cell-based. Conditions: dose 0.00001-0.1 mM. The method in brief:
(§2)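 Freshly isolated primary rat splenocytes and peritoneal macrophages. Read-out is neutral red accumulation, taken as lysosomal function. Results are compared with RPMI-treated control cells.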

The subject of data set [3] is Peritoneal macrophage. Nature of the data set: Cytotoxicity against Wistar rat peritoneal macrophages assessed as reduction in cell viability at 10^-5 to 10^-1 mM after 24 hrs by MTT assay. It counts as cell-based. The settings on record: dose 0.00001-0.1 mM. The method in brief: as §1
Data set [4] is described as follows: Cytotoxicity against Wistar rat splenocytes assessed as lysosomal activity at 10^-5 to 10^-1 mM after 24 hrs by neutral red dye-based assay. It is filed as tissue-based. The settings on record: splenocyte, dose 0.00001-0.1 mM. The method in brief:
as §2

A short description of data set [5]: Cytotoxicity against Wistar rat splenocytes assessed as lysosomal activity at 100 uM after 24 hrs by neutral red dye-based assay. It counts as tissue-based. Conditions: splenocyte. The gist of the method: as §2
A short description of data set [6]: Cytotoxicity against Wistar rat splenocytes assessed as reduction in cell viability at 100 uM after 24 hrs by MTT assay. It is filed as tissue-based. The settings on record: splenocyte. The gist of the method: as §1
In data set [7] the test system is Peritoneal macrophage. Nature of the data set: Cytotoxicity against Wistar rat peritoneal macrophages assessed as lysosomal activity at 100 uM after 24 hrs by neutral red dye-based assay. It counts as cell-based. The method in brief:
as §2

The test system of data set [8] is Peritoneal macrophage. Nature of the data set: Inhibition of MPO in Wistar rat peritoneal macrophages assessed as oxidation of 1,2-diaminobenzene at 10^-5 to 10^-1 mM. It is filed as tissue-based. Conditions: dose mM 0.00001-0.1, time 24.0 hrs.
The subject of data set [9] is Peritoneal macrophage. Nature of the data set: Cytotoxicity against Wistar rat peritoneal macrophages assessed as reduction in cell viability at 100 uM after 24 hrs by MTT assay. It is filed as cell-based. The gist of the method:
as §1

Data set [10] has as its system Peritoneal macrophage. The data set is described as follows: Cytotoxicity against Wistar rat peritoneal macrophages assessed as lysosomal activity at 10 to 100 uM after 24 hrs by neutral red dye-based assay. It counts as cell-based. The settings on record: dose 10-100 µM. The gist of the method: as §2

Structures are written as SMILES. The source made the active and inactive calls. No cut-off for these calls is given here.

Take `CC/C=C/C=C/C=C/C=C\CCCCOC(=O)[C@H](OC(C)=O)C(C)C`: the Activity entry (in data set [1]; in the data set with Peritoneal macrophage [2]; with Peritoneal macrophage [3]; in data set [4]) was “Non-Toxic” throughout.

For the compound `CC/C=C/C=C/C=C/C=C/[C@@H]1CCC(=O)O1`, the Activity result (in data set [5]; in [6]; in the data set on Peritoneal macrophage [7]; in the data set with Peritoneal macrophage [9]) was “Toxic” in each case. Moreover, in the data set with Peritoneal macrophage [8], the inhibition result was “Active”.

Consider `COc1ccc(C[C@H]2COC(=O)[C@@H]2Cc2ccc(OC)c(OC)c2)cc1OC`, for which the Activity result (in [5]; with Peritoneal macrophage [10]) was “Non-Toxic” each time.

As to `CC/C=C/C=C/C=C/C=C\CCCCOC(=O)[C@H](O)C(C)C`, the Activity result (in [1]; with Peritoneal macrophage [2]; with Peritoneal macrophage [3]; in data set [4]) was “Non-Toxic” in each case. The inhibition result in the data set on Peritoneal macrophage [8] was “Active”.
